Our source for the Activity values is ChEMBL document CHEMBL1687758, “Azithromycin alters macrophage phenotype and pulmonary compartmentalization during lung infection with Pseudomonas” (2010).

Assay [1] concerns Mus musculus. As to the kind of experiment: Immunomodulatory activity in Pseudomonas aeruginosa M57-15 infected C57BL/6 mouse lung assessed as decrease of TNFalpha production in CD11b+ cells in lung digest at 0.16 g/kg, po measured after 7 days by flow cytometry. The class given is functional, organism-based. The method in brief:
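Lung digest cells (2 × 106) were stimulated for 4 h with 50 ng/ml PMA and 500 ng/ml ionomycin plus 10 μg/ml brefeldin A. They were surface-stained for CD11b/CD11c, fixed in 4% formalin, permeabilized with 0.05% saponin, Fc-blocked, and stained for intracellular TNF-α and IL-10 for flow cytometry. Mice were dosed at 0.16 g/kg by daily oral gavage from 4 days before infection.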
A general note: A flow cytometer gives signals particle by particle.

The subject of assay [2] is Mus musculus. As to the kind of experiment: Immunomodulatory activity in Pseudomonas aeruginosa M57-15 infected C57BL/6 mouse lung assessed as increase of CD80 expression in CD11b+ Gr1+ cells in lung digest at 0.16 g/kg, po measured after 7 days by flow cytometry. The format is functional, organism-based. The method in brief:
(§1)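 Oral gavage of 0.16 g/kg daily (2% methylcellulose vehicle) began 4 days before intratracheal bead infection (1 × 105 to 2 × 10^5 CFU). On days 3, 7 and 14, cells were taken from lavage (0.3 mM EDTA buffer) and from collagenase/DNase lung digest (1 h, 37°C). Cells were stained for CD11b, CD11c, Gr-1, CD4, CD80, MHC-II and MR, with more than 50,000 events acquired. Counts were gated percent × manual cell count.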

Assay [3] concerns Pseudomonas aeruginosa. As to the kind of experiment: Antibacterial activity against Pseudomonas aeruginosa M57-15 infected in C57BL/6 mouse assessed as effect on host weight loss at 0.16 g/kg, po measured up to 14 days. The class given is functional, organism-based. The method in brief:
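Dosing was 0.16 g/kg daily by oral gavage in 2% methylcellulose, or vehicle, from 4 days before intratracheal bead infection (1 × 105 to 2 × 10^5 CFU). Body weight was followed over the study and compared with a sham-infected group. Groups had 3 to 6 mice, and each experiment was repeated at least three times.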

Assay [4] deals with Mus musculus. As to the kind of experiment: Immunomodulatory activity in Pseudomonas aeruginosa M57-15 infected C57BL/6 mouse lung assessed as effect on CD11b+ cells infiltration in lung lavage fluid at 0.16 g/kg, po measured after 7 days by flow cytometry. The class given is functional, organism-based. A digest of the protocol:
as §1

In assay [5] the test system is Mus musculus. As to the kind of experiment: Immunomodulatory activity in Pseudomonas aeruginosa M57-15 infected C57BL/6 mouse lung assessed as reduction of CD11b- and Gr-1+ cells infiltration in lung lavage fluid at 0.16 g/kg, po measured after 7 days by flow cytometry. The format is functional, organism-based. The note with it: in the assay text read “lung digest” for “lung lavage fluid”. A digest of the protocol: as §1

Assay [6] has as its system Mus musculus. As to the kind of experiment: Immunomodulatory activity in Pseudomonas aeruginosa M57-15 infected C57BL/6 mouse lung assessed as CD11b+c- cell expression level in lung digest at 0.16 g/kg, po measured after 7 days by flow cytometry (reference value: 17.07 +/- 4.84 %). The format is functional. A digest of the protocol: as §1
In assay [7] the test system is Mus musculus. As to the kind of experiment: Immunomodulatory activity in Pseudomonas aeruginosa M57-15 infected C57BL/6 mouse lung assessed as CD11b+c- cell expression level in lung digest at 0.16 g/kg, po measured after 14 days by flow cytometry (reference value: 21.97 +/- 3.51 %). The class given is functional. The method in brief:
as §1

Assay [8] deals with Mus musculus. As to the kind of experiment: Immunomodulatory activity in Pseudomonas aeruginosa M57-15 infected C57BL/6 mouse lung assessed as CD11b+c+ cell expression level in lung digest at 0.16 g/kg, po measured after 3 days by flow cytometry (reference value: 8.63 +/- 0.53 %). The class given is functional. A digest of the protocol:
as §1

The test system of assay [9] is Mus musculus. As to the kind of experiment: Immunomodulatory activity in Pseudomonas aeruginosa M57-15 infected C57BL/6 mouse lung assessed as CD11b+c+ cell expression level in lung digest at 0.16 g/kg, po measured after 14 days by flow cytometry (reference value: 6.6 +/- 1.86 %). The class given is functional. The method in brief: as §1
Assay [10] concerns Mus musculus. As to the kind of experiment: Immunomodulatory activity in Pseudomonas aeruginosa M57-15 infected C57BL/6 mouse lung assessed as CD11b-c+ cell expression level in lung digest at 0.16 g/kg, po measured after 3 days by flow cytometry (reference value: 19.71 +/- 3.89 %). The format is functional. The method in brief: as §1
Assay [11] has as its system Mus musculus. As to the kind of experiment: Immunomodulatory activity in Pseudomonas aeruginosa M57-15 infected C57BL/6 mouse lung assessed as CD11b+c+ cell expression level in lung lavage fluid at 0.16 g/kg, po measured after 14 days by flow cytometry (reference value: 5.42 +/- 5.34 %). The format is functional. The method in brief: as §1
Assay [12] has as its system Mus musculus. As to the kind of experiment: Immunomodulatory activity in Pseudomonas aeruginosa M57-15 infected C57BL/6 mouse lung assessed as increase of mannose receptor expression in lung digest at 0.16 g/kg, po measured after 7 days by flow cytometry. The format is functional, organism-based. A digest of the protocol: as §1
The subject of assay [13] is Mus musculus. As to the kind of experiment: Immunomodulatory activity in Pseudomonas aeruginosa M57-15 infected C57BL/6 mouse lung assessed as up-regulation of CCR7 expression in CD11+ Gr1- cells in lung digest at 0.16 g/kg, po measured after 7 days by flow cytometry. The format is functional, organism-based. The method in brief: as §1
The subject of assay [14] is Mus musculus. As to the kind of experiment: Immunomodulatory activity in Pseudomonas aeruginosa M57-15 infected C57BL/6 mouse lung assessed as up-regulation of MHC2 expression in CD11+ Gr1- cells in lung digest at 0.16 g/kg, po measured after 7 days by flow cytometry. The format is functional, organism-based. A digest of the protocol: as §1
The test system of assay [15] is Mus musculus. As to the kind of experiment: Immunomodulatory activity in Pseudomonas aeruginosa M57-15 infected C57BL/6 mouse lung assessed as increase of mannose receptor expression in CD11b+ Gr1+ cells in lung digest at 0.16 g/kg, po measured after 7 days by flow cytometry. The class given is functional, organism-based. The method in brief: as §1
For assay [16], the system named is Mus musculus. As to the kind of experiment: Immunomodulatory activity in Pseudomonas aeruginosa M57-15 infected C57BL/6 mouse lung assessed as increase of mannose receptor expression in CD11b+ Gr1+ cells in alveolar space at 0.16 g/kg, po measured after 7 days by flow cytometry. The format is functional, organism-based. A digest of the protocol:
as §1

Assay [17] deals with Mus musculus. As to the kind of experiment: Immunomodulatory activity in Pseudomonas aeruginosa M57-15 infected C57BL/6 mouse lung assessed as decrease of TNFalpha production in CD11b+ cells in lung lavage fluid at 0.16 g/kg, po measured after 7 days by flow cytometry. The class given is functional, organism-based. A digest of the protocol:
(§2)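 The first 1-ml lavage wash was frozen at −80°C. Samples diluted 5-fold were incubated 3 h at room temperature with capture beads for a cytometric bead array (IL-12p70, CCL2, TNF-α, IL-10, IFN-γ, IL-6) plus a PE-conjugated detection antibody. Fluorescence was read by flow cytometry against standard curves. Mice had daily oral 0.16 g/kg from 4 days before intratracheal infection.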

Assay [18] deals with Mus musculus. As to the kind of experiment: Immunomodulatory activity in Pseudomonas aeruginosa M57-15 infected C57BL/6 mouse lung assessed as decrease of IL-6 production in CD11b+ cells in lung lavage fluid at 0.16 g/kg, po measured after 7 days by flow cytometry. The class given is functional, organism-based. The method in brief:
as §2

Assay [19] deals with Mus musculus. As to the kind of experiment: Immunomodulatory activity in Pseudomonas aeruginosa M57-15 infected C57BL/6 mouse lung assessed as decrease of CCL2 production in CD11b+ cells in lung lavage fluid at 0.16 g/kg, po measured after 7 days by flow cytometry. The class given is functional, organism-based. The method in brief: as §2
Assay [20] concerns Mus musculus. As to the kind of experiment: Immunomodulatory activity in Pseudomonas aeruginosa M57-15 infected C57BL/6 mouse lung assessed as increase of total cells in lung digest at 0.16 g/kg, po measured by flow cytometry.
In assay [21] the test system is Mus musculus. As to the kind of experiment: Immunomodulatory activity in Pseudomonas aeruginosa M57-15 infected C57BL/6 mouse lung assessed as increase of arginase activity in lung digest at 0.16 g/kg, po measured after 7 days.

Structures are written as SMILES. The source made the active and inactive calls. The calls are words filed in the database; no cut-off is given here.

As to `CC[C@H]1OC(=O)[C@H](C)[C@@H](O[C@H]2C[C@@](C)(OC)[C@@H](O)[C@H](C)O2)[C@H](C)[C@@H](O[C@@H]2O[C@H](C)C[C@H](N(C)C)[C@H]2O)[C@](C)(O)C[C@@H](C)CN(C)[C@H](C)[C@@H](O)[C@]1(C)O` [AZITHROMYCIN], the result in [1], in assay [2], in assay [4], in assay [5], in [12] and in assay [13] was Active. The outcome in [14], in assay [15], in assay [16], in assay [17], in assay [18] and in [19] was Active. Also, the outcome in assay [20] and in assay [21] was Active. In assay [3], the outcome was inactive. In addition, the Activity is reported as 16.83% in assay [6]; 15.55% in assay [7]; 7.44% in assay [8]; 4.31% in assay [9]; 20.92% in assay [10]; 5.25% in [11].
